Variants at the floor of the assay were thinned out.
B1: tRNA (parent)
chain: GUUCCGUUGGCGUAAUGGUAACGCGUCUCCCUCCUAAGGAGAAGACUGCGGGUUCGAGUCCCGUACGGAACG

Variants of: B1
Assay: yeast fitness relative to wild type (ratio to wild type); higher = fitter; tRNA-Arg(CCU), competitive growth, 37 C, YPD
Summary of the method: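 Gene amplicons from the start population and from each of six end populations were read by 100-nucleotide paired-end sequencing. Those end populations came from pooled Saccharomyces cerevisiae strains carrying tRNA-Arg(CCU) gene variants at the native locus, competed in YPD at 37°C for 24 hours. Fitness relative to wild type was worked out from changes in genotype frequencies. Genotypes needed ≥ 100 starting reads, and estimates < 0.5 were set to 0.5.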

Variant | yeast fitness
U2G C11G A20G C24U C31G | 0.615
U3A C4G | 0.792
U3A C4A | 0.681
U3A C4U | 0.874
U2G U8C C22U C24G U32C A37G A69G A70G | ≤ 0.5
U3A C4G U8A C49G | ≤ 0.5
U2G G6A C27U A36U C60G | 0.526
U2G U13A C60U | 0.816
U2G C22U U32C | ≤ 0.5
U3A A40C C62U | 0.548
U3A A15G G48C | 0.595
U2G U7C C55U C62G C66A | ≤ 0.5
U2G C24A A45G | 0.586
U3A A15C U35A G52C C55A | ≤ 0.5
U2G G12U A43U | 0.631
U3A A20U C29G A40U G50C | ≤ 0.5
U2G C30A C46U G52C | ≤ 0.5
U2G C4A U16C C31U A70U | ≤ 0.5
U3A A21C G25U A43C C61G C62U | ≤ 0.5
U2G C5A | 0.725
U2G C31U U54G | ≤ 0.5
U2G C4U C11G G18C U32C C34U A45U A70U | ≤ 0.5
U2G C11U G52C C55G A70G | ≤ 0.5
U3A A42G G52C A57G | ≤ 0.5

Variant | yeast fitness
U2G G12A U13A G25C U28A C33A G63C U64C C66U | ≤ 0.5
U2G U54C | 0.962
U2G U54G | ≤ 0.5
U3A A42C A65U C66U G67C | 0.569
U3A A36G C62U | 0.69
U2G G51C | 0.543
U2G C11G G38C G44A | ≤ 0.5
U2G A36U C46G C62A A69C | ≤ 0.5
U2G G9A A69U | 0.577
U3A A20G C22U | 0.584
U3A A14C A37C U47A | ≤ 0.5
U2G A45U G67C | ≤ 0.5
U3A C4G G9A C11G A45U | ≤ 0.5
U2G C27U C46U G58A | 0.662
U2G C31G G39C C60A | ≤ 0.5
U2G G52A | 0.774
U2G G6A | 0.634
U2G C29G C33G | ≤ 0.5
U3A A21C C33U U35A G51C G68C A70U | 0.564
U2G C31U G50A C60U | ≤ 0.5
U2G C11G G12C C49U | ≤ 0.5
U2G U3C A21C | ≤ 0.5
U2G A57C G68U | ≤ 0.5
U3A C4U G25C | ≤ 0.5

Variant | yeast fitness
U2G C33U A65C | ≤ 0.5
U2G A70G | 1.07
U2G A70U | 0.917
U3A A37C C61A | ≤ 0.5
U3A A40U | 0.841
U3A A21U G51C | ≤ 0.5
U2G G25A U53A G63A | 0.563
U2G U13A C22U | 0.579
U2G G38C | 0.606
U3A A37C G44C A45U | ≤ 0.5
U2G G6A C31G C33U U59G C66U G68A | ≤ 0.5
U2G C49U C66U | 0.606
U2G C11U A40U C49A | 0.523
U3A C4A A21U | ≤ 0.5
U2G U13A C22U C61U C66U | ≤ 0.5
U3A A14C A37C C49U | ≤ 0.5
U3A A42U A43G G48C U53A A69C | ≤ 0.5
U2G C4A U16C C61G | 0.571
U2G U19G A70C | 0.685
U2G C27U A36G C62A | ≤ 0.5
U3A A14G G23C C49G | 0.503
U2G U54A C61U A65C G67U | 0.576
U2G C4A U16C | ≤ 0.5
U2G C4U G25A A40C C46U | ≤ 0.5

Variant | yeast fitness
U2G A43U | 0.996
U2G A43C | 1.07
U3A C4G A42G | ≤ 0.5
U3A | 1
U2G G25A U53A | ≤ 0.5
U2G C49U C62U | 0.565
U2G U3C C55U C61A | ≤ 0.5
U3A C4U G25C G63C | ≤ 0.5
U2G C11G A20U C24G C55A C61U | ≤ 0.5
U2G G9C A65C G68A | ≤ 0.5
U2G U59C C66A G67A | ≤ 0.5
U2G U7G U26A C49U A65U | ≤ 0.5
U2G C34G | 0.655
U2G C34U | 0.616
U3A A43U C66U | 0.635
U3A A14C A20C U28A C29G U32C G39A A70C | ≤ 0.5
U2G U19A A21G A65U G67C | 0.543
U3A A14U A20C | ≤ 0.5
U2G A40C A65G C66G | ≤ 0.5
U2G C11U A40G G50C | ≤ 0.5
U2G U32C A40G | ≤ 0.5
U2G C29A A40U | ≤ 0.5
U3A C4U G67C | 0.624
U2G G18C U26A C33U C46U A57C | ≤ 0.5

Variant | yeast fitness
U2G C34G G39C G41C G67C | ≤ 0.5
U2G A43G G56A | 0.589
U2G G52C C61G | ≤ 0.5
U2G C46G | 0.864
U2G C46U | 1.01
U2G A45U C46G A69C | 0.537
U2G G68C | 0.705
U2G G9C G12A A42C C46A G68C | ≤ 0.5
U3A A15U G48A A57G C61A | ≤ 0.5
U2G U35C A42C U47A G63C A69C | ≤ 0.5
U2G A20U | 0.757
U3A A15C | 0.659
U3A A21U C60G C66U | ≤ 0.5
U3A C4G C62U A70C | 0.754
U3A C4U C5U | 0.594
U2G G12A U13A G25C U28A C33A G63C U64C | ≤ 0.5
U2G G9A | 1.01
U2G G12A U35C | ≤ 0.5
U2G U13C A21G U35A C55U A70G | ≤ 0.5
U3A A65G | 0.899
U3A A65U | 0.704
U3A A21G C34G A40G C60G C62G | ≤ 0.5
U2G U26G C49G | 0.724
U2G U26G G44C G58A A65G | ≤ 0.5

Variant | yeast fitness
U2G C24A | 0.82
U2G C24G | 0.769
U2G C11U G23A C46U U54A | ≤ 0.5
U2G G10C A40G A57G | ≤ 0.5
U2G G12C C49U C66U | ≤ 0.5
U2G C4U G56A C61A C62U A65U A69C | ≤ 0.5
U2G C4U U16A C27G A42U U53C | 0.564
U2G G10C | 0.527
U3A A20G C55G C61U | ≤ 0.5
U2G U13G C49U G56A A70G | ≤ 0.5
U3A A21G U35A A40U U54C | ≤ 0.5
U2G U19A A21G C31U A65U G67C | ≤ 0.5
U3A A40C C55A C66A | ≤ 0.5
U2G A37C G41A C49U C60G | 0.51
U2G C5U A21C G48A G50C | ≤ 0.5
U2G C62G A69C | ≤ 0.5
U2G G18C G23U U64A | 0.606
U2G C33U G58C A70U | 0.581
U2G G63A | 0.876
U2G U16A | 1.15
U2G U16C | 0.969
U2G C46A C66U | 0.584
U2G C5A U19A A43G | ≤ 0.5
U2G C34U U35C | ≤ 0.5

Variant | yeast fitness
U2G G9C A20G G25A A42C C46G C49U A69C | ≤ 0.5
U2G C62G C66U | ≤ 0.5
U2G C5A G10C | ≤ 0.5
U2G G10A A69C | ≤ 0.5
U2G C30U G58C G63C | 0.618
U2G G9C A20G A42C C46G C49U G63A A69C | ≤ 0.5
U2G A40G G41C C60G | 0.688
U2G C66U | 0.858
U2G C4A C22U U28G A42U G68U | ≤ 0.5
U2G C62G | 0.632
U2G C30G | 0.679
U2G A43U G67C | 0.668
U2G A21G C49U | 0.708
U3A A21C G25U A43C C61A C62U | 0.592
U2G G52A G56A | 0.81
U2G C11U C30U C55A A65C | ≤ 0.5
U3A A42U | 0.846
U2G C4U C27A C66A | ≤ 0.5
U3A A14U C60U C62U A70G | 0.651
U3A C4U U7A C24U A70G | ≤ 0.5
U2G U16G C27A A36C A70C | ≤ 0.5
U2G G44C C55G | ≤ 0.5
U3A C4U C61G G63C | ≤ 0.5
